The source made the active and inactive calls.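 Rule for the calls, unless noted: active = GFP response above 150% of the DMSO level; inconclusive = fewer than 70 events counted for a yeast strain; inactive = the rest.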
Columns and labels:
[1] = RPL19A-GFP modulators, yeast TOR pathway, confirmation, cell-based, S. cerevisiae, flow cytometry, cherry picks, mother/daughter gates (AID 2270;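 active = GFP response below 50% of the DMSO control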); details: S. cerevisiae RPL19A-GFP strain, 3 h, at 10 µM, stronger effect = lower value, 100 = same GFP as DMSO wells
[2] = LAP4-GFP expression modulators in yeast, confirmation, cell-based, cherry picks, flow cytometry, mother/daughter gates (AID 2271;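 active = GFP response above 150% of the DMSO control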;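 note: ratio of sample to DMSO plate mean so 100% equals DMSO level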); details: S. cerevisiae LAP4-GFP strain, 3 h, at 10 µM, stronger effect = higher value, 100 means same as DMSO control
Procedure, shortened: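 System: GFP-fusion yeast strain; Incubation: compound exposure 3 h at 30 °C, end-over-end rotation; Measured by: GFP by flow cytometry; Read-out: median GFP fluorescence as percent of plate-mean DMSO wells; Medium: synthetic complete (SC) yeast growth medium; Compound: single test-compound dose, 10 µM final; Benchmarks: DMSO-only negative wells, rapamycin 400 ng/mL positive wells.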

[3] = modulators of MEP2-GFP levels in yeast, confirmation, S. cerevisiae, flow cytometry GFP, cherry picks (AID 2272;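 active = GFP response above 150% of the DMSO control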;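 note: ratio of well signal to plate DMSO mean so 100% equals DMSO level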); details: S. cerevisiae MEP2-GFP strain, 3 h, at 10 µM, stronger effect = higher value
[4] = AGP1-GFP expression modulators, hit retest, confirmation, cell-based, flow cytometry, S. cerevisiae, cherry picks (AID 2273);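 note: median GFP channel fluorescence over the whole cell population gate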; details: S. cerevisiae AGP1-GFP strain, 3 h, at 10 µM
[5] = modulators of CIT2-GFP expression in yeast, confirmation, S. cerevisiae, GFP fusion, cherry picks, mother/daughter gates (AID 2274); details: S. cerevisiae CIT2-GFP strain, flow cytometry, 3 h, at 10 µM, stronger effect = higher value
[6] = measured here: daughter cell gate
[7] = measured here: mother cell gate
[8] = measured here: daughter cell gate response
[9] = measured here: mother cell gate response

Row | SMILES | GFP response vs DMSO [1] | GFP response vs DMSO [1, 6] | GFP response vs DMSO [1, 7] | GFP response relative to DMSO [2] | GFP response relative to DMSO [2, 8] | GFP response relative to DMSO [2, 9] | GFP response vs DMSO [3] | GFP response, % of DMSO [4] | GFP response, % of DMSO [5] | GFP response, % of DMSO [5, 6] | GFP response, % of DMSO [5, 7]
1 | Cc1ccc(C(=O)NNC(=S)NC(=O)COc2ccccc2)cc1 | 122% (inactive) | 92.1% | 110% | 223% (active) | 186% | 203% | 153% (inactive) | 134% (inactive) | 138% (inactive) | 139% | 110%
2 | COC(=O)c1cc(NC(=O)c2c(Cl)nc3sccn23)cc(C(=O)OC)c1 | 97% (inactive) | 98.6% | 96.9% | 92.8% (inactive) | 92.8% | 92.9% | 102% (inactive) | 90% (inactive) | 99.7% (inactive) | 101% | 99.7%
3 | Cc1ccc(NC(=O)c2ccccc2)cc1 | 100% (inactive) | 99% | 100% | 98.7% (inactive) | 100% | 100% | 100% (inactive) | 91.5% (inactive) | 96.5% (inactive) | 96.5% | 93.4%
4 | Cc1ccccc1OC1CCN(C(=O)C2CCC(=O)N(C3CCCC3)C2)CC1 (configuration not stated) | 97.6% (inactive) | 98.4% | 97.7% | 101% (inactive) | 99.2% | 99.3% | 105% (inactive) | 96.6% (inactive) | 95.5% (inactive) | 95.4% | 95%
5 | O=C(O)COc1c(-c2ccc(Cl)cc2)oc2ccccc2c1=O | 97% (inactive) | 95.4% | 97.9% | 99.2% (inactive) | 99.2% | 99.3% | 102% (inactive) | 96% (inactive) | 96.9% (inactive) | 97.2% | 96.1%
6 | CCc1ccc(-c2csc(NC(=O)COC(=O)CCc3nc4ccccc4s3)n2)cc1 | 105% (inactive) | 102% | 106% | 98.2% (inactive) | 97.5% | 98.4% | 103% (inactive) | 103% (inactive) | 106% (inactive) | 101% | 105%
7 | CN1CCN(CCCCOc2ccccc2C=O)CC1 | 99.5% (inactive) | 97.8% | 101% | 97.4% (inactive) | 97.2% | 99.3% | 104% (inactive) | 102% (inactive) | 97.8% (inactive) | 94.8% | 98.7%
8 | CCOC(=O)C1CCCN(c2nc3c(C)cccn3c(=O)c2/C=C(\C#N)C(=O)NCc2ccco2)C1 (configuration not stated) | 102% (inactive) | 101% | 101% | 101% (inactive) | 102% | 99.5% | 114% (inactive) | 95.2% (inactive) | 104% (inactive) | 104% | 100%
9 | COC(=O)c1cc(S(=O)(=O)Nc2nn(C)c3ccccc23)oc1C | 97.2% (inactive) | 98.1% | 97.1% | 96.7% (inactive) | 97.6% | 94% | 100% (inactive) | 95% (inactive) | 99.7% (inactive) | 101% | 99.7%
10 | O=C(CN1CCN(Cc2ccccc2Cl)C1=O)NC1CCCCCCC1 | 98.2% (inactive) | 98.6% | 99.7% | 96.7% (inactive) | 97.6% | 95.1% | 100% (inactive) | 99.7% (inactive) | 107% (inactive) | 106% | 104%
11 | O=C(Nc1cc(Sc2ccccn2)cc([N+](=O)[O-])c1)c1ccc([N+](=O)[O-])cc1 | 97.8% (inactive) | 98.4% | 96.9% | 98.9% (inactive) | 101% | 98.4% | 110% (inactive) | 104% (inactive) | 107% (inactive) | 106% | 106%
12 | CCc1ccc(C(=O)COC(=O)c2n[nH]c3ccccc23)cc1 | 95.8% (inactive) | 97.3% | 94% | 102% (inactive) | 101% | 104% | 101% (inactive) | 101% (inactive) | 101% (inactive) | 97.6% | 102%

— PubChem BioAssay
